Screens as filed in PubChem BioAssay.
An excerpt weighted towards active compounds, which were near 3% of everything screened.
MC4R ag barr: MC4R agonists recruiting beta-arrestin, primary screen, cell-based, luminescence, agonist arm of biased-ligand search; U2OS MC4R beta-arrestin complementation; percent of melanotan II response, DMSO zero; activation, % at 8.9 µM; 360,000 tested, 0.98% active;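 active = activation above a per-plate cutoff, the mean activation of sample wells on that plate plus 3 SD, cut at about 8% in these data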
ABHD5-PLIN5 inh: ABHD5-PLIN5 interaction inhibitors, primary screen, cell lysate, split luciferase complementation, luminescence; inhibition, % at 4 µM; 360,000 tested, 0.78% active; Perilipin-5 (Homo sapiens) + 1-acylglycerol-3-phosphate O-acyltransferase ABHD5 (Homo …; Split G. princeps luciferase complementation, 4 h;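 active = inhibition above the mean inhibition across every tested compound plus 3 SD, cut at about 22% in these data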;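 also: 0% = DMSO only wells and the 100% control is not disclosed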
Target sequence (Q00G26 whole entry, looked up): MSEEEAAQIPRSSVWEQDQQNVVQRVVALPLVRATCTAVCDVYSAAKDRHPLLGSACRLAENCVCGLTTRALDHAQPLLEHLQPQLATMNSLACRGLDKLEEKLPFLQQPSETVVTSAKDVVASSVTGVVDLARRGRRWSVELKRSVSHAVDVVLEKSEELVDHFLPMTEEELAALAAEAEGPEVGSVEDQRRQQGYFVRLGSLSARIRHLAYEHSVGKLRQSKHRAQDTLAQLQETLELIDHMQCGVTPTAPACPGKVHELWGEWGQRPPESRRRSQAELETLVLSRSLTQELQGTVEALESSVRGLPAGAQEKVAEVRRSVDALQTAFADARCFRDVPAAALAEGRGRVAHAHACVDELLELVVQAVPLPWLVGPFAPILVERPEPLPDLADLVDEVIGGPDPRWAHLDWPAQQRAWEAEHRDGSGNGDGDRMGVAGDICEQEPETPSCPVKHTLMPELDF
Target sequence (Q8WTS1 whole entry, looked up): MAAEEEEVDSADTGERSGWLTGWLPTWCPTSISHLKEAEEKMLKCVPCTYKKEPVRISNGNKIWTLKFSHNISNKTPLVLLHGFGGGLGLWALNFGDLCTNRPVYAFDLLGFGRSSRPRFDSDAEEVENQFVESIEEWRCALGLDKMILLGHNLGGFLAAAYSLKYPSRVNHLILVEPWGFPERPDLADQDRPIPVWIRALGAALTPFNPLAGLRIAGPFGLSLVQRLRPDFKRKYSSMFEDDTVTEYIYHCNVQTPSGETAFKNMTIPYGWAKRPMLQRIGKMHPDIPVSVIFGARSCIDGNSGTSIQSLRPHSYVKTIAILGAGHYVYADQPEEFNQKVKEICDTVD
PfGluPho inh: PfG6PD enzyme inhibitors, primary screen, biochemical, fluorescence intensity, uHTS; PfGluPho enzyme, NADPH resazurin-diaphorase fluorescence; inhibition, % at 20 µM; 350,000 tested, 0.78% active;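 active = inhibition reaching at least a set limit at 20 µM in the primary screen, cut at about 59% in these data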;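 also: 0% = DMSO wells with substrate and 100% = DMSO wells lacking glucose-6-phosphate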
MC4R antag cAMP: MC4R antagonists of cAMP signaling, primary screen, cell-based, TR-FRET, antagonist arm of biased-ligand search; inhibition, % at 6.5 µM; MC4R-expressing cells, MTII-stimulated cAMP, LANCE TR-FRET; Melanocortin receptor 4 (Homo sapiens), P32245; 360,000 tested, 0.48% active;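 active = inhibition above its plate's cutoff, the mean of tested wells on that plate plus 3 SD, cut at about 29% in these data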;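 also: 0% = Melanotan II alone and 100% = Melanotan II plus saturating MCL0020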
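System – human MC4R-expressing U2OS cells · Also added – Melanotan II · Dosing – one concentration, 6.5 µM nominal · Timing – 30-min compound, 1-h challenge, 1-h detection, room temperature · Measured by – Eu-cAMP/anti-cAMP TR-FRET, emission 671 nm · Replicates – singlicate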
B2AR ag: beta2AR agonists driving receptor internalization, primary screen, cell-based, FAP fluorogen, flow cytometry; AID 504454, 2011; Beta-2 adrenergic receptor (Homo sapiens), P07550; response, % (no concentration beside the values); Am2.2-beta2AR cells; 340,000 tested, 0.43% active;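 active = response above a set limit, near 3 SD of response in nonfluorescent compounds, cut at about 42% in these data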
U2OS cAMP counter: nonselective cAMP signaling inhibitors, parental cells, counter-screen for MC4R biased antagonist project, cell-based, TR-FRET, U2OS, forskolin, triplicate | 1,600 tested, 26% active | inhibition, % at 6.5 µM | LANCE TR-FRET | shares compounds with MC4R antag cAMP;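 active = mean inhibition over triplicates above the low-control well mean plus 3 SD, set per campaign, cut at about 13% in these data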;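 also: signal is single emission at 671 nm which falls as cellular cAMP rises; 0% = forskolin-stimulated wells and 100% = buffer without forskolin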
MC4R antag conf: MC4R cAMP antagonists, retest, confirmation, cell-based, TR-FRET; inhibition, % at 6.5 µM; MC4R-expressing cells, MTII-stimulated cAMP; AID 602195, 2012; shares compounds with MC4R antag cAMP; 1,600 tested, 27% active; in the data active = inhibition above about 29%;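 also: 0% = agonist stimulated wells alone and 100% = agonist stimulated wells plus saturating reference antagonist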
An asterisk follows results filed as active; nt = not tested or not shown.

SMILES	MC4R ag barr	ABHD5-PLIN5 inh	PfGluPho inh	MC4R antag cAMP	B2AR ag	U2OS cAMP counter	MC4R antag conf
O=C(NCCc1ccc(F)cc1)c1cccc(NC(=O)c2ccccc2)c1	-0.8	-8.5	6.1	4.1	-2.8	nt	nt
CN(C)/C=C1\Oc2ccc3ccccc3c2C1=O	-4.7	-5.0	29.8	6.3	-5.5	nt	nt
O=C(COC(=O)[C@@H]1CCCN1S(=O)(=O)c1ccc(Cl)cc1)NC12CC3CC(CC(C3)C1)C2	2.2	-0.9	11.6	32.5*	-3.5	13.7*	34.0*
O=[N+]([O-])c1ccc(Cl)c(CN2CCN(c3ncc(Cc4ccccc4)cn3)CC2)c1	nt	-5.8	nt	nt	nt	nt	nt
CC(NC(=O)CCC(=O)Nc1ccccc1O)c1ccccc1 (configuration not stated)	-1.6	3.7	4.5	9.3	4.3	nt	nt
CCN(CC)C(=O)CSc1nc2ccccc2c(=O)n1CC	-0.3	1.0	-6.7	-3.4	-11.2	nt	nt
CNC(=O)c1cc(Oc2ccc(NC(=O)Nc3ccc(Cl)c(C(F)(F)F)c3)cc2)ccn1	1.2	-10.9	29.8	47.3*	15.4	3.6	40.2*
CS(=O)(=O)CCC(C(=O)OCc1ccc(Cl)cc1)N1C(=O)c2ccccc2C1=O (configuration not stated)	2.4	9.3	7.5	1.3	5.8	nt	nt
COc1cc(-c2ccc(NC(C)=O)c(OC)c2)ccc1NC(C)=O	0.5	-3.6	0.8	-2.5	0.8	nt	nt
C=CC[C@@H](CC(=O)N(CCO)Cc1ccccc1)C(=O)N[C@H](COC(=O)[C@@H](CC=C)Cc1ccc(F)cc1)Cc1c[nH]c2ccccc12	-0.1	16.4	14.7	29.1*	26.2	2.0	5.2
Cc1ccc(Cl)cc1NC(=S)N1CCC(c2ccccc2)C1 (configuration not stated)	-0.8	0.3	-15.4	30.5*	-5.9	-1.1	-4.5
Cc1c(Cl)cnc(NC(=O)COC(=O)C2CC3CCCC(C2)C3=O)c1Cl (configuration not stated)	-1.9	2.9	-1.2	12.8	-3.0	nt	nt
CC(=O)NC(CC(=O)OCC(=O)N1CCN(S(=O)(=O)c2ccc(Cl)cc2)CC1)c1ccccc1 (configuration not stated)	-1.0	5.6	10.3	-4.5	-2.3	nt	nt
CSc1nc(-c2cccs2)c(C#N)c(=O)[nH]1	-1.4	-0.9	0.4	45.0*	-1.3	43.1*	84.8*
CN1C(=O)C(c2ccccc2[N+](=O)[O-])C(=O)c2ccccc21 (configuration not stated)	-1.3	6.2	-5.2	12.9	-6.1	nt	nt
CN(C)S(=O)(=O)c1ccc(N2CCCC2)c(C(=O)N2CCN(c3ccc([N+](=O)[O-])cc3)CC2)c1	-1.9	6.5	-5.8	33.6*	3.4	2.4	7.1
N#Cc1ccc(C=NN2CCCCCC2)cc1	0.0	-2.8	0.5	-2.2	-3.5	nt	nt
CCC(C(=O)Nc1sc(C(N)=O)c(C)c1C(=O)OC)c1ccccc1 (configuration not stated)	1.5	-6.9	-3.9	19.3	-36.8	nt	nt
Cc1c(Cl)cccc1NC(=S)N1CCC(C(N)=O)(N2CCCCC2)CC1	-2.3	-0.1	3.0	19.7	-2.6	nt	nt
CCOc1ccccc1C1NC(=O)NC(C)=C1C(=O)OC1CCCCC1 (configuration not stated)	1.5	5.5	3.4	7.2	-1.4	nt	nt
Cc1ccc(S(=O)(=O)N2CCC[C@H]2C(=O)OCC(=O)N2CCc3ccccc32)cc1	0.4	4.1	-8.1	31.4*	1.1	7.6	16.1
COc1cc(C(=O)Nc2nnc(Cc3ccccc3)s2)cc(OC)c1OC	-2.3	-2.7	-8.4	-2.5	22.4	nt	nt
CCCCN(C=O)c1c(CC)nc2ccc(C(=O)N(C)Cc3ccccc3)cn12	-1.7	3.5	nt	-7.6	nt	nt	nt
O=C(Nc1cc(S(=O)(=O)N2CCCCC2)ccc1Cl)c1ccccc1NS(=O)(=O)c1ccc(F)cc1	3.3	-4.2	-22.5	30.6*	22.6	1.3	5.0
COc1ccc2c(c1OC)C(=O)N1N=C(c3ccc(O)cc3)CC21 (configuration not stated)	-2.0	2.6	5.1	-1.9	-5.2	nt	nt
SMILES	MC4R ag barr	ABHD5-PLIN5 inh	PfGluPho inh	MC4R antag cAMP	B2AR ag	U2OS cAMP counter	MC4R antag conf
O=C(CC1C(=O)NCCN1Cc1ccc(-c2ccccc2)cc1)NCCCn1ccnc1 (configuration not stated)	1.4	3.1	12.2	30.7*	-0.8	-14.3	-24.5
Cc1ccc(C)c(S(=O)(=O)Nc2ccc(C(=O)N3CCCCC3)cc2)c1	-0.9	13.4	-14.0	-3.4	2.1	nt	nt
O=C(CN1C(=O)NC2(CCCC2)C1=O)Nc1ccc(S(=O)(=O)N2CCOCC2)cc1	-2.4	1.7	-10.7	34.1*	-1.7	1.0	-2.9
CCc1ccc(NC(=S)Nc2ccc3[nH]c(=O)[nH]c3c2)cc1	0.7	1.0	10.5	-1.0	1.2	nt	nt
N#Cc1c(-c2cccs2)nc(SCc2ccc(Cl)cc2)[nH]c1=O	-0.4	-0.9	-22.8	57.7*	5.8	42.6*	79.6*
O=C1c2ccc([N+](=O)[O-])cc2S(=O)(=O)N1Cc1ccccc1	-2.8	-3.1	20.6	32.7*	17.2	28.3*	50.3*
Cc1cccc(OC(=O)c2sc(Cl)nc2C)c1	-2.2	2.4	6.2	31.6*	2.1	13.9*	32.0*
COc1cccc(-n2c(C)cc(/C=C3/C(=N)N4C(=NC3=O)SN=C4S(C)(=O)=O)c2C)c1	0.0	-3.0	-31.5	29.0*	-4.7	-7.4	-25.7
CCn1c2ccccc2c2cc(/C=N/NC(=O)c3ccc(O)cc3)ccc21	5.5	-4.0	14.9	29.0*	26.1	5.5	8.7
CCc1nnc(N2C(=N)SCC2=O)s1	1.0	-4.6	10.2	-1.8	-1.1	nt	nt
Cc1ccnc2nc(C(=O)OCC(=O)N3CCc4ccccc43)nn12	-1.4	-4.0	-13.4	33.8*	-0.4	-5.7	-9.9
COC(=O)COc1ccc(S(=O)(=O)N2CCc3ccccc3C2)cc1	-0.4	0.9	-13.1	28.7*	4.4	14.2*	24.8
Cc1c(C(=O)Nc2c(C)n(C)n(-c3ccccc3)c2=O)oc2ccc(Cl)cc12	-0.1	2.5	-2.3	-0.7	-5.7	nt	nt
